How the values were obtained:
RAW264.7 [1] = assay: Antiinflammatory activity in LPS-stimulated mouse RAW264.7 cells assessed as inhibition of nitric oxide production after 24 hrs by Griess reagent; assay type: functional, cell-based; settings: RAW264.7, 24 h
RAW264.7 [2] = assay: Cytotoxicity against LPS-stimulated mouse RAW264.7 cells after 24 hrs by MTT assay; assay type: cell-based; settings: RAW264.7, 24 h
Outline: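 RAW264.7 in 96-well plates left untreated or exposed to compounds at various concentrations for 24 h. MTT (5 mg/mL) added 4 h before end. Lysis buffer (10% SDS, 50% DMF, pH 7.2) applied 6 h, absorbance read at 570 nm.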

SMILES | IC50 (RAW264.7 [1]) [µM] | IC50 (RAW264.7 [2]) [µM]
O=C(Oc1coc2cc(O)cc(O)c2c1=O)c1ccccc1 | 86.6 | > 100
O=c1cc(-c2ccc(O)c(O)c2)oc2cc(O)cc(O)c12 [LUTEOLIN] | 10.4 | 
CCn1cc(-c2ccc(O)cc2)c(=O)c2c(O)cc(O)cc21 [AZAISOFLAVONE] | 7.8 | 
Cc1ccccc1C(=O)Oc1coc2cc(O)cc(O)c2c1=O | 17 | > 100
O=c1c(O)coc2cc(O)cc(O)c12 | > 100 | > 100
O=c1cc(-c2ccc(O)cc2)oc2cc(O)cc(O)c12 [APIGENIN] | 7.7 | 
O=c1c(-c2ccc(O)cc2)coc2cc(O)cc(O)c12 [GENISTEIN] | 26 | 
O=c1c(CO)coc2cc(O)cc(O)c12 | > 100 | > 100
Cc1ccc(S(=O)(=O)Oc2coc3cc(O)cc(O)c3c2=O)cc1 | 19.2 | > 100
CCCCC(=O)Oc1coc2cc(O)cc(O)c2c1=O | 60.4 | > 100
COc1ccc(C(=O)Oc2coc3cc(O)cc(O)c3c2=O)cc1 | 47.2 | > 100
CCCCCCCCC(=O)Oc1coc2cc(O)cc(O)c2c1=O | 62.2 | > 100
CC(=O)Oc1coc2cc(O)cc(O)c2c1=O | 60 | > 100
CS(=O)(=O)Oc1coc2cc(O)cc(O)c2c1=O | 53.7 | > 100
